Our source for the Activity and MIC values is ChEMBL document CHEMBL1152672, “Side chain azasteroids and thiasteroids as sterol methyltransferase inhibitors in ergosterol biosynthesis” (2009).

In general, MIC refers to the lowest concentration found to suppress growth.

In brackets after ≈: the same amount, converted by molar mass. Activity calls are given as the source filed them. No cut-off for these calls is given here.

The target of test [1] is T1, Sterol 24-C-methyltransferase (Yarrowia lipolytica) (UniProt Q6C2D9).
T1 sequence (whole entry): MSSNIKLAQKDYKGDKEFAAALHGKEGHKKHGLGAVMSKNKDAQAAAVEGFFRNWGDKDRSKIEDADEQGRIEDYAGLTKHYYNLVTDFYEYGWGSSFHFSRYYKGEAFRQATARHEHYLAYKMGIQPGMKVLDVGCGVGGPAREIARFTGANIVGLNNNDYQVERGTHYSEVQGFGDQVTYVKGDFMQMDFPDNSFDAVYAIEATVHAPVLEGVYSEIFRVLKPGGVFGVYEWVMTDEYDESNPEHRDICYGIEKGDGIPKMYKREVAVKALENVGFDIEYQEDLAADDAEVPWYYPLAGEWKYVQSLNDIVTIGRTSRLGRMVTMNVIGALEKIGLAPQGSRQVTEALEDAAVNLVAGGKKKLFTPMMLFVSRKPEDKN
Put plainly: Inhibition of Yarrowia lipolytica 24-SMT assessed as cholesta-7,24-dien-3-trimethylsilyl derivative at 0.2 ug/mL after 48 hrs by GC-MS analysis relative to untreated control. Further details: scale not given: the % may be the effect or the level left. Put shortly:
(§1)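 Whole-cell sterol profiling. Y. lipolytica at 50,000 CFU/mL was exposed to compounds added from ethanol for 48 ± 2 h at 28 °C, and the MIC/2 and/or MIC/4 wells were used. Cells were pelleted and PBS-washed, then saponified in 1 M NaOH at 70 °C for 1 h. Sterols were extracted into TBME with a cholesterol internal standard and silylated to TMS ethers. GC-MS full scan, with each sterol given as % of total integrated quantifier-ion area.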

In test [2] the target is T1, Sterol 24-C-methyltransferase (Yarrowia lipolytica). In words: Inhibition of Yarrowia lipolytica 24-SMT assessed as dehydroergosterol-3-trimethylsilyl derivative at 0.06 ug/mL after 48 hrs by GC-MS analysis relative to untreated control. Further details: scale not given: the % may be the effect or the level left. In short, it runs like this: as §1
For test [3] the target is unchanged. Put plainly: Inhibition of Yarrowia lipolytica 24-SMT assessed as 5-dehydroepisterol-3-trimethylsilyl derivative at 0.06 ug/mL after 48 hrs by GC-MS analysis relative to untreated control. Further details: scale not given: the % may be the effect or the level left. In short, it runs like this: as §1
Test [4] has the same target. Put plainly: Inhibition of Yarrowia lipolytica 24-SMT assessed as 5-dehydroepisterol-3-trimethylsilyl derivative at 0.2 ug/mL after 48 hrs by GC-MS analysis relative to untreated control. Further details: scale not given: the % may be the effect or the level left. Put shortly: as §1
The test system of test [5] is Yarrowia lipolytica. Put plainly: Antimicrobial activity against Yarrowia lipolytica after 48 hrs. The class given is functional. Put shortly: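 Broth dilution MIC per DIN 58940-84. Log-phase Y. lipolytica in yeast extract/peptone/glucose medium, counted against a 0.5 McFarland standard (A570) and seeded at 50,000 CFU/mL in 2 mL wells. Compounds added from ethanol; final concentrations 2 to 0.06125 µg/mL unless otherwise stated. Plates incubated 48 ± 2 h at 28 °C. MIC is the lowest concentration with no visible growth.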

The target in test [6] is T1, Sterol 24-C-methyltransferase (Yarrowia lipolytica). Put plainly: Inhibition of Yarrowia lipolytica 24-SMT assessed as ergosterol-3-trimethylsilyl derivative level at 0.2 ug/mL after 48 hrs by GC-MS analysis relative to untreated control. Further details: scale not given: the % may be the effect or the level left. Put shortly: as §1
Test [7] has the same target. Put plainly: Inhibition of Yarrowia lipolytica 24-SMT assessed as dehydroergosterol-3-trimethylsilyl derivative at 0.2 ug/mL after 48 hrs by GC-MS analysis relative to untreated control. Further details: scale not given: the % may be the effect or the level left. Put shortly: as §1
The target is the same in test [8]. In words: Inhibition of Yarrowia lipolytica 24-SMT assessed as lanosterol-3-trimethylsilyl derivative at 0.2 ug/mL after 48 hrs by GC-MS analysis relative to untreated control. Further details: scale not given: the % may be the effect or the level left. Put shortly: as §1
Test [9] has the same target. Put plainly: Inhibition of Yarrowia lipolytica 24-SMT assessed as cholesta-5,7,24-trien-3-trimethylsilyl derivative at 0.06 ug/mL after 48 hrs by GC-MS analysis relative to untreated control. Further details: scale not given: the % may be the effect or the level left. Put shortly: as §1
For test [10] the target is unchanged. Put plainly: Inhibition of Yarrowia lipolytica 24-SMT assessed as cholesta-5,7,24-trien-3-trimethylsilyl derivative at 0.2 ug/mL after 48 hrs by GC-MS analysis relative to untreated control. Further details: scale not given: the % may be the effect or the level left. Put shortly: as §1
The target is the same in test [11]. Put plainly: Inhibition of Yarrowia lipolytica 24-sterol C-methyltransferase assessed as ergosterol-3-trimethylsilyl derivative level at 0.06 ug/mL after 48 hrs by GC-MS analysis relative to untreated control. Further details: scale not given: the % may be the effect or the level left. Put shortly:
as §1

For test [12] the target is unchanged. Put plainly: Inhibition of Yarrowia lipolytica 24-SMT assessed as cholesta-7,24-dien-3-trimethylsilyl derivative at 0.06 ug/mL after 48 hrs by GC-MS analysis relative to untreated control. Further details: scale not given: the % may be the effect or the level left. Put shortly: as §1
The subject of test [13] is Yarrowia lipolytica. Put plainly: Antimicrobial activity against Yarrowia lipolytica by agar diffusion test. The class given is functional, organism-based. In general terms: In agar diffusion tests the substance spreads into inoculated agar from a disc or well.
Test [14] deals with T1, Sterol 24-C-methyltransferase (Yarrowia lipolytica). Put plainly: Inhibition of Yarrowia lipolytica 24-SMT assessed as cholesta-5,7,24-trien-3-trimethylsilyl derivative at 2 ug/mL after 48 hrs by GC-MS analysis relative to untreated control. Further details: scale not given: the % may be the effect or the level left. Put shortly:
as §1

Test [15] has the same target. Put plainly: Inhibition of Yarrowia lipolytica 24-SMT assessed as dehydroergosterol-3-trimethylsilyl derivative at 2 ug/mL after 48 hrs by GC-MS analysis relative to untreated control. Further details: scale not given: the % may be the effect or the level left. In short, it runs like this: as §1
For test [16] the target is unchanged. Put plainly: Inhibition of Yarrowia lipolytica 24-SMT assessed as zymosterol-3-trimethylsilyl derivative level at 2 ug/mL after 48 hrs by GC-MS analysis relative to untreated control. Further details: scale not given: the % may be the effect or the level left. In short, it runs like this: as §1
Test [17] shares this target. Put plainly: Inhibition of Yarrowia lipolytica 24-SMT assessed as 5-dehydroepisterol-3-trimethylsilyl derivative at 2 ug/mL after 48 hrs by GC-MS analysis relative to untreated control. Further details: scale not given: the % may be the effect or the level left. Put shortly:
as §1

For test [18] the target is unchanged. In words: Inhibition of Yarrowia lipolytica 24-SMT assessed as zymosterol-3-trimethylsilyl derivative level at 0.2 ug/mL after 48 hrs by GC-MS analysis relative to untreated control. Further details: scale not given: the % may be the effect or the level left. In short, it runs like this: as §1
Test [19] shares this target. In words: Inhibition of Yarrowia lipolytica 24-SMT assessed as dehydroergosterol-3-trimethylsilyl derivative at 1 ug/mL after 48 hrs by GC-MS analysis relative to untreated control. Further details: scale not given: the % may be the effect or the level left. In short, it runs like this:
as §1

Test [20] shares this target. Put plainly: Inhibition of Yarrowia lipolytica 24-SMT assessed as 5-dehydroepisterol-3-trimethylsilyl derivative at 1 ug/mL after 48 hrs by GC-MS analysis relative to untreated control. Further details: scale not given: the % may be the effect or the level left. In short, it runs like this: as §1
The target is the same in test [21]. In words: Inhibition of Yarrowia lipolytica 24-sterol C-methyltransferase assessed as cholesta-5,7,24-trien-3-trimethylsilyl derivative at 1 ug/mL after 48 hrs by GC-MS analysis relative to untreated control. Further details: scale not given: the % may be the effect or the level left. In short, it runs like this:
as §1

For test [22] the target is unchanged. Put plainly: Inhibition of Yarrowia lipolytica 24-SMT assessed as cholesta-7,24-dien-3-trimethylsilyl derivative at 1 ug/mL after 48 hrs by GC-MS analysis relative to untreated control. Further details: scale not given: the % may be the effect or the level left. Put shortly: as §1
Test [23] shares this target. Put plainly: Inhibition of Yarrowia lipolytica 24-SMT assessed as zymosterol-3-trimethylsilyl derivative level at 0.1 ug/mL after 48 hrs by GC-MS analysis relative to untreated control. Further details: scale not given: the % may be the effect or the level left. Put shortly: as §1
For test [24] the target is unchanged. In words: Inhibition of Yarrowia lipolytica 24-SMT assessed as cholesta-5,7,24-trien-3-trimethylsilyl derivative at 0.1 ug/mL after 48 hrs by GC-MS analysis relative to untreated control. Further details: scale not given: the % may be the effect or the level left. In short, it runs like this: as §1
For test [25] the target is unchanged. In words: Inhibition of Yarrowia lipolytica 24-SMT assessed as dehydroergosterol-3-trimethylsilyl derivative at 0.1 ug/mL after 48 hrs by GC-MS analysis relative to untreated control. Further details: scale not given: the % may be the effect or the level left. Put shortly: as §1
For test [26] the target is unchanged. In words: Inhibition of Yarrowia lipolytica 24-SMT assessed as 5-dehydroepisterol-3-trimethylsilyl derivative at 0.1 ug/mL after 48 hrs by GC-MS analysis relative to untreated control. Further details: scale not given: the % may be the effect or the level left. In short, it runs like this: as §1

`C[C@H](/C=C/c1cccc[n+]1C)[C@H]1CC[C@H]2C3=CCC4C[C@@H](O)CC[C@]4(C)[C@H]3CC[C@]12C.[I-]` (stereo not given in full): the Activity in test [1] amounted to 4.3%; in test [2] it was 82.1%; in [3] it was 0.7%; in [4], 1%; in test [6], 4.1%; in test [7], 7%. In addition, the Activity in [8] came out at 0.3%; in test [9], 2.2%; in [10] it was 83.4%; in test [11], 15%. The compound also yielded an MIC with Yarrowia lipolytica [5] of 1 µg/mL.
Consider `CCCNCC[C@@H](C)[C@H]1CC[C@H]2C3=CC[C@H]4C[C@@H](O)CC[C@]4(C)[C@H]3CC[C@]12C`, for which the Activity amounted to 25.9% in test [2]; 2.9% in [3]; 5.4% in test [12]; 60.8% in [9]; 5% in test [11]. Inhibition of growth in the test with Yarrowia lipolytica [5] (MIC) required 0.25 µg/mL (≈ 0.645 µM).
With `CCCCNC[C@@H](C)[C@H]1CC[C@H]2C3=CC[C@H]4C[C@@H](O)CC[C@]4(C)[C@H]3CC[C@]12C`, the Activity was 42.4% in [2], 4.7% in test [3], 5% in test [12] and 47.9% in test [9]. In the test with Yarrowia lipolytica [5], this compound came in with an MIC of 0.25 µg/mL (≈ 0.645 µM).
With `C[C@H](/C=C/c1ccncc1)[C@H]1CC[C@H]2C3=CCC4C[C@@H](O)CC[C@]4(C)[C@H]3CC[C@]12C` (stereo not given in full), the MIC entry in the test with Yarrowia lipolytica [13] was “inactive”.
As for `CNC[C@@H](C)[C@H]1CC[C@H]2C3=CC[C@H]4C[C@@H](O)CC[C@]4(C)[C@H]3CC[C@]12C`, the Activity is 40.4% in test [14], 55.4% in test [15], 1.6% in [16] and 2.6% in test [17]. In addition, the MIC in the test on Yarrowia lipolytica [5] was > 2 µg/mL.
For `CCCCN(C)C[C@@H](C)[C@H]1CC[C@H]2C3=CC[C@H]4C[C@@H](O)CC[C@]4(C)[C@H]3CC[C@]12C`, the Activity was determined as 5.6% in [1]; 4.2% in test [18]; 4.2% in test [4]; 37.4% in [7]; 0.4% in test [8]; 48.2% in test [10]. Besides, inhibition of growth against Yarrowia lipolytica [5] (MIC) required 0.5 µg/mL (≈ 1.24 µM).
On to `C[C@H](CNCCN(C)C)[C@H]1CC[C@H]2C3=CC[C@H]4C[C@@H](O)CC[C@]4(C)[C@H]3CC[C@]12C`, for which the Activity was 24.3% in [19], 3.1% in test [20], 68% in [21] and 4.5% in [22]. For the same compound, the MIC with Yarrowia lipolytica [5] was > 2 µg/mL.
As for `CCCNC[C@@H](C)[C@H]1CC[C@H]2C3=CC[C@H]4C[C@@H](O)CC[C@]4(C)[C@H]3CC[C@]12C`, the Activity was found to be 0.5% in [23], 48.5% in test [24], 47.3% in [25] and 3.7% in test [26]. The MIC with Yarrowia lipolytica [5] is 0.25 µg/mL (≈ 0.669 µM).
